Test results from ChEMBL document CHEMBL1125085, “Synthesis and anticonvulsant activity of some new 2-substituted 3-aryl-4(3H)-quinazolinones” (J Med Chem, 1990).
Where “and” joins values, the source holds several entries; their conditions need not be identical. Equal entries are not always repeated.

What was measured:
Mus musculus [1] = species on record: Mus musculus; assay: (§1) Time taken to reach peak activity was reported.; format: functional
Mus musculus [2] = species on record: Mus musculus; assay: (§2) Time taken to reach peak toxicity was reported.; format: organism-based; conditions: in vivo
Mus musculus [3] = assay: (§3) Subcutaneous metrazole (scMet) test was conducted after Injecting intraperitoneally at the time of peak anticonvulsant in phase II test; format: functional
How it was run: (§4)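 Phase II testing in male Carworth Farms no. 1 mice, ip dosing in 30% PEG 400 (0.01 mL/g). Groups of 8–16 mice received a range of doses, giving at least three points in 10–90% protection. ED50 with 95% confidence interval was fitted by probit analysis at the time of peak effect. scMet used pentylenetetrazol 85 mg/kg sc.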

[4] = Protective index is the ratio of TD50 and ED50 values obtained in the subcutaneous metrazole (scMet) test.; format: functional
How it was run: (§5)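 Protective index = TD50/ED50. Both values are medians from groups of 8–16 animals per dose, with at least three points in the 10–90% effect range, fitted by probit analysis. Each was taken at its own time of peak effect: seizure protection for ED50, neurologic deficit for TD50.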

[5] = Median toxic dose was measured at time of peak neurologic deficit.; format: organism-based; conditions: mouse, in vivo
How it was run: (§6)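 Mice dosed ip in 30% PEG 400. Minimal neurotoxicity was scored by rotorod at the time of peak neurologic deficit. Groups of 8–16 mice were used, with at least three points in the 10–90% range, and TD50 with 95% confidence interval was derived by probit analysis.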

[6] = Median toxic dose was measured at time of peak neurologic deficit; how it was run: as §6
Mus musculus [7] = assay: Subcutaneous metrazole (scMet) test was conducted and median effective dose was determined at the time of peak anticonvulsant and sedative effect; format: organism-based; conditions: in vivo
How it was run: (§7)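 Pentylenetetrazol (85 mg/kg in mice, 70 mg/kg in rats) was given subcutaneously in the posterior midline as a 0.5% solution. Compounds were in 30% PEG 400, dosed ip in male Carworth Farms no. 1 mice, or orally in mice and Sprague-Dawley rats. ED50 was read at time of peak effect, using groups of 8–16 animals and ≥3 doses giving 10–90% protection. Probit analysis gave 95% confidence intervals.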

Mus musculus [8] = assay: (§8) Subcutaneous metrazole (scMet) test was conducted and median effective dose was determined at the time of peak anticonvulsant and sedative effect.; format: organism-based; conditions: in vivo; how it was run: as §7
Mus musculus [9] = assay: Subcutaneous metrazole (scMet) test was done, 4.0 hr after administration; no activity or toxicity up to 300 mg/kg; format: functional, organism-based; set-up: dose 300 mg/kg
Mus musculus [10] = assay: Rotarod test was used to evaluate neurotoxicity in mice. Values are reported after 0.5 h, at 300 mg/kg; no activity or toxicity up to 300 mg/kg; format: organism-based; conditions: in vivo
Mus musculus [11] = assay: Anticonvulsant activity was determined in maximal electroshock seizure test 4.0 h after administration of 300 mg/kg in (mice/rat); no activity or toxicity up to 300 mg/kg; format: functional, organism-based
Mus musculus [12] = assay: Anticonvulsant activity was determined in Subcutaneous metrazole (scMet) test 0.5 h after administration of 300 mg/kg in (mice/rat); no activity or toxicity up to 300 mg/kg; format: functional, organism-based
Mus musculus [13] = assay: Anticonvulsant activity was determined in maximal electroshock seizure test 0.5 h after administration of 300 mg/kg in (mice/rat); no activity or toxicity up to 300 mg/kg; format: functional, organism-based
Mus musculus [14] = assay: as §8; format: functional; conditions: sc; how it was run: as §7
[15] = Dose Injected intraperitoneally that causes death 50% of the mice within 24 hr was reported as lethal dose 50 (LD50).; format: organism-based; conditions: mouse, in vivo, ip
Mus musculus [16] = assay: as §3; format: ADME, organism-based; conditions: ip; how it was run: as §4
Mus musculus [17] = species on record: Mus musculus; assay: Anticonvulsant activity was determined by injecting perorally in mice. MES test was performed; format: functional
How it was run: (§9)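 Oral dosing in mice, test solutions in 30% polyethylene glycol 400, 0.01 mL/g body weight. Groups of 8–16 mice received a range of doses until at least three points fell within 10–90% seizure protection.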

[18] = Protective index is the ratio of TD50 and ED50 values obtained in the maximal electroshock seizure (MES) test.; format: functional; how it was run: as §5
[19] = as §2
Mus musculus [20] = assay: (§10) MES test was performed after Injecting intraperitoneally at the time of peak anticonvulsant effect in phase II test; format: ADME, organism-based; conditions: ip; how it was run: as §4
Rattus norvegicus [21] = species on record: Rattus norvegicus; assay: Anticonvulsant activity was determined by injecting perorally in rats. Time taken to reach peak toxicity was reported.; format: organism-based; conditions: in vivo, po
How it was run: (§11)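 Time of peak effect, in hours, was found separately for anticonvulsant activity and for neurotoxicity. ED50 and TD50 were then determined at those times.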

[22] = Neurotoxicity was determined by injecting perorally in rats; format: toxicity, organism-based; conditions: rat, in vivo, po
How it was run: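 Rats dosed orally in 30% PEG 400. Neurotoxicity was assessed by positional sense and gait-and-stance tests at the time of peak deficit. TD50 with 95% confidence interval was derived by probit analysis from at least three dose points in the 10–90% range.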

[23] = as §1; format: functional
Rattus norvegicus [24] = species on record: Rattus norvegicus; assay: Anticonvulsant activity was determined by injecting perorally in rats. MES test was performed; format: functional
Rattus norvegicus [25] = species on record: Rattus norvegicus; assay: Anticonvulsant activity was determined by injecting perorally in rats. Time taken to reach peak activity was reported.; format: functional; how it was run: as §11
Mus musculus [26] = species on record: Mus musculus; assay: Anticonvulsant activity was determined by injecting perorally in mice.(scMet) test was conducted; format: functional; how it was run: as §9
Rattus norvegicus [27] = species on record: Rattus norvegicus; assay: Anticonvulsant activity was determined by injecting perorally in rats. (scMet) test was conducted; format: functional
Mus musculus [28] = species on record: Mus musculus; assay: Anticonvulsant activity was determined by injecting perorally in mice. Time taken to reach peak toxicity was reported.; format: functional; how it was run: as §11
Mus musculus [29] = assay: Dose Injected intraperitoneally that causes loss of righting reflex in mice was reported as hypnotic dose (HD).; format: functional
How it was run: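 Mice dosed ip after a toxicity profile at TD50, 2× and 4× TD50, observed from 10 min to 24 h. HD50 is the dose causing loss of righting reflex in 50% of mice, with groups of eight mice scored at several times up to 24 h.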

Mus musculus [30] = species on record: Mus musculus; assay: Anticonvulsant activity was determined by injecting perorally in mice. Time taken to reach peak activity was reported.; format: functional; how it was run: as §11
[31] = Protective index is the ratio of TD50 and ED50 values obtained in the subcutaneous metrazole (scMet) test in phase II test; format: functional; how it was run: as §5
[32] = Neurotoxicity was determined by injecting perorally in mice. Median toxic dose was measured; format: toxicity, organism-based; conditions: mouse, in vivo, po
How it was run: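 Mice dosed orally in 30% PEG 400. Neurotoxicity was scored by rotorod at the time of peak neurologic deficit. Groups of 8–16 mice were used, with at least three points in the 10–90% range, and TD50 with 95% confidence interval was derived by probit analysis.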

Rattus norvegicus [33] = species on record: Rattus norvegicus; assay: Anticonvulsant activity was determined by injecting perorally in rats. Time taken to reach peak toxicity was reported; format: organism-based; conditions: in vivo, po; how it was run: as §11
Mus musculus [34] = assay: as §10; format: functional; conditions: ip; how it was run: as §4
[35] = Time taken to reach peak activity was reported in phase II test; format: functional
How it was run: (§12)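 Male Carworth Farms no. 1 mice dosed ip in 30% polyethylene glycol 400 (0.01 mL/g). Seizure protection was tested by MES and by sc pentylenetetrazol (85 mg/kg, 0.5% solution, posterior midline); neurotoxicity was tested on the rotorod. Time of peak effect is given in hours. ED50 and TD50 were determined at that time in groups of 8–16 mice.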

[36] = Time taken to reach peak toxicity was reported in phase II test; how it was run: as §12
Rattus norvegicus [37] = species on record: Rattus norvegicus; assay: Anticonvulsant activity was determined by injecting perorally in rats. Time taken to reach peak activity was reported; format: functional; how it was run: as §11
Mus musculus [38] = species on record: Mus musculus; assay: Anticonvulsant activity was determined by injecting perorally in mice. Maximal electroshock seizure test was performed; format: functional; how it was run: as §9
[39] = Median toxic dose was measured at time of peak neurologic deficit in phase II test; format: organism-based; conditions: mouse, in vivo; how it was run: as §6
[40] = Anticonvulsant activity was determined by injecting perorally in rats. Protective index is the ratio of TD50 and ED50 values obtained in the subcutaneous metrazole (scMet) test; format: functional; how it was run: as §5
Mus musculus [41] = species on record: Mus musculus; assay: Anticonvulsant activity was determined by injecting perorally in mice. Time taken to reach peak toxicity was reported; format: organism-based; conditions: in vivo, po; how it was run: as §11
[42] = Anticonvulsant activity was determined by injecting perorally in mice. Protective index is the ratio of TD50 and ED50 values obtained in the maximal electroshock seizure (MES) test.; format: functional; how it was run: as §5
[43] = Dose Injected intraperitoneally that causes death 50% of the mice within 24 hr was reported as lethal dose 50. No deaths among eight test animals at 4000 mg/kg after 24 hr in phase III test; format: organism-based; set-up: dose 4000 mg/kg, route intraperitoneal; conditions: mouse, in vivo, ip
[44] = Anticonvulsant activity was determined by injecting perorally in mice. Protective index is the ratio of TD50 and ED50 values obtained in the subcutaneous metrazole (scMet) test; format: functional; how it was run: as §5
Mus musculus [45] = species on record: Mus musculus; assay: Anticonvulsant activity was determined by injecting perorally in mice. Time taken to reach peak activity was reported; format: functional; how it was run: as §11
[46] = Anticonvulsant activity was determined by injecting perorally in rats. Protective index is the ratio of TD50 and ED50 values obtained in the maximal electroshock seizure (MES) test.; format: functional; how it was run: as §5
[47] = Protective index is the ratio of TD50 and ED50 values obtained in the maximal electroshock seizure (MES) test in phase II test; format: functional; how it was run: as §5

## COc1ccccc1-n1c(CC(=O)c2ccncc2)nc2ccccc2c1=O
Mus musculus [1]
  TPE: 2 h
Mus musculus [2]
  TPE: 0.5 h
Mus musculus [3]
  ED50: 42 mg/kg
[4]
  PI: 8.8
[5]
  TD50: 370 mg/kg

## Cc1ccccc1-n1c(C)nc2ccccc2c1=O [METHAQUALONE]
[6]
  TD50: 55 mg/kg
Mus musculus [7]
  ED50: 33.5 mg/kg

## CCC1(C)CC(=O)NC1=O (stereo not drawn) [ETHOSUXIMIDE]
Mus musculus [8]
  ED50: 130.4 mg/kg

## Cc1ccc(-n2c(CC(=O)c3cccnc3)nc3ccccc3c2=O)cc1
Mus musculus [9]
  Activity: No activity or toxicity up to 300 mg/kg
Mus musculus [10]
  Activity: No activity or toxicity up to 300 mg/kg
Mus musculus [11]
  Activity: No activity or toxicity up to 300 mg/kg
Mus musculus [12]
  Activity: No activity or toxicity up to 300 mg/kg
Mus musculus [13]
  Activity: No activity or toxicity up to 300 mg/kg

## CCC1(c2ccccc2)C(=O)NC(=O)NC1=O [PHENOBARBITAL]
Mus musculus [14]
  ED50: 13.2 mg/kg

## O=C(Cc1nc2ccccc2c(=O)n1-c1ccccc1Cl)c1ccncc1
[15]
  LD50 at 24 h: > 3000 mg/kg
Mus musculus [16]
  ED50: 14.5 mg/kg
Mus musculus [17]
  ED50: 14.1 mg/kg
[18]
  PI: 1.3 (2×) and 2
[19]
  TPE: 2.5 h
Mus musculus [20]
  ED50: 196 mg/kg
Rattus norvegicus [21]
  TPE: 4 h
[5]
  TD50: 262 mg/kg
[22]
  TD50: 2.91 mg/kg
[23]
  TPE: 2.5 h
Rattus norvegicus [24]
  ED50: 1.44 mg/kg
Rattus norvegicus [25]
  TPE: 4 h
Mus musculus [26]
  ED50: 2.53 mg/kg
Rattus norvegicus [27]
  ED50: 3.09 mg/kg
Mus musculus [28]
  TPE: 0.5
Mus musculus [29]
  HD50: 1181 mg/kg
Mus musculus [30]
  TPE: 1

## Cc1ccccc1-n1c(CC(=O)c2ccncc2)nc2ccccc2c1=O
[31]
  PI: 5.6
[32]
  TD50: 67.6 mg/kg
Rattus norvegicus [33]
  TPE: 4 h
Mus musculus [34]
  ED50: 148 mg/kg
[35]
  TPE: 2 h
[36]
  TPE: 2 h
Rattus norvegicus [37]
  TPE: 4 h
Mus musculus [38]
  ED50: 27.1 mg/kg
[39]
  TD50: 561 mg/kg
[40]
  PI: 1.1
Mus musculus [3]
  ED50: 100 mg/kg
[22]
  TD50: 2.89 mg/kg
Mus musculus [41]
  TPE: 0.5 h
[42]
  PI: 2.5
[43]
  LD50 at 24 h: > 4000 mg/kg
Rattus norvegicus [24]
  ED50: 1.73 mg/kg
[44]
  PI: 4.5
Mus musculus [45]
  TPE: 2 h
Mus musculus [26]
  ED50: 15 mg/kg
Rattus norvegicus [27]
  ED50: 2.57 mg/kg
[46]
  PI: 1.7
[47]
  PI: 3.8
